Experimental data as given in ChEMBL document CHEMBL5058577, “EUbOPEN Chemogenomics Library 2 (Multiplex)” (2022).

Test system: HEK-293T
Assay: Multiplex assay against HEK293T
Format: toxicity, cell-based
Conditions: human
In short: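 Per cents of healthy-nucleus cells form the tubulin, mitochondrial-mass and membrane-permeability phenotype values. Live cells were stained at seeding with Hoechst33342, BioTracker Green Microtubule Cytoskeleton Dye, MitoTracker Red and Annexin V Alexa Fluor 680. After compound addition they were imaged on a CQ1 microscope at 37°C and 5% CO2, and CellPathfinder machine-learning gating split them into Hoechst high-intensity objects or normal cells, normal cells into healthy, pyknosed or fragmented nuclei, and pyknosed cells into mitotic or apoptotic.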

[1] = 12 h, 1 µM, compound concentration 1 uM, replicate 1
[2] = 12 h, 1 µM, compound concentration 1 uM, replicate 2
[3] = 12 h, 10 µM, compound concentration 10 uM, replicate 1
[4] = 12 h, 10 µM, compound concentration 10 uM, replicate 2
[5] = 24 h, 1 µM, compound concentration 1 uM, replicate 1
[6] = 24 h, 1 µM, compound concentration 1 uM, replicate 2
[7] = 24 h, 10 µM, compound concentration 10 uM, replicate 1
[8] = 24 h, 10 µM, compound concentration 10 uM, replicate 2
[9] = 48 h, 1 µM, compound concentration 1 uM, replicate 1
[10] = 48 h, 1 µM, compound concentration 1 uM, replicate 2
[11] = 48 h, 10 µM, compound concentration 10 uM, replicate 1
[12] = 48 h, 10 µM, compound concentration 10 uM, replicate 2

In the case of `CN1CCN(c2nc3cc(C(F)(F)F)ccc3n3cccc23)CC1.O=C(O)/C=C\C(=O)O.O=C(O)/C=C\C(=O)O`, the “Population Apoptotic (%)” value [1] is reported as 37%, the “Population Fragmented Nuclei (%)” value [1] is reported as 5% and the “Population Healthy Nuclei (%)” value [1] is reported as 80%. The “Population Hoechst High Intensity Objects (%)” value [1] was 10%, the “Population Membrane Permeable-Phenotype (%)” value [1] was 0% and the “Population Mitochondria Different-Phenotype (%)” value [1] was 48%. For the same molecule, the “Population Mitotic Cells (%)” value [1] was 62%, the “Population Normal (%)” value [1] was 89% and the “Population Pyknosed Nuclei (%)” value [1] was 13%. The “Population Tubulin-Different-Phenotype (%)” value [1] was 33%, the “Total Cell Count” value [1] was 438 and the “Population Apoptotic (%)” value [2] was 53%. For the same molecule, the “Population Fragmented Nuclei (%)” value [2] was 8%, the “Population Healthy Nuclei (%)” value [2] was 77% and the “Population Hoechst High Intensity Objects (%)” value [2] was 5%. For the same molecule, the “Population Mitochondria Different-Phenotype (%)” value [2] was 76%, the “Population Mitotic Cells (%)” value [2] was 46% and the “Population Normal (%)” value [2] was 94%. The “Population Pyknosed Nuclei (%)” value [2] was 14%, the “Population Tubulin-Different-Phenotype (%)” value [2] was 35% and the “Total Cell Count” value [2] was 332. The “Population Apoptotic (%)” value [3] was 68%, the “Population Fragmented Nuclei (%)” value [3] was 7% and the “Population Healthy Nuclei (%)” value [3] was 76%. For the same molecule, the “Population Hoechst High Intensity Objects (%)” value [3] was 14%, the “Population Membrane Permeable-Phenotype (%)” value [3] was 0% and the “Population Mitochondria Different-Phenotype (%)” value [3] was 73%. For the same molecule, the “Population Mitotic Cells (%)” value [3] was 31%, the “Population Normal (%)” value [3] was 85% and the “Population Pyknosed Nuclei (%)” value [3] was 15%. The “Population Tubulin-Different-Phenotype (%)” value [3] was 64%, the “Total Cell Count” value [3] was 396 and the “Population Apoptotic (%)” value [4] was 64%. The “Population Fragmented Nuclei (%)” value [4] was 5%, the “Population Hoechst High Intensity Objects (%)” value [4] was 9% and the “Population Mitochondria Different-Phenotype (%)” value [4] was 89%. The “Population Mitotic Cells (%)” value [4] was 35%, the “Population Normal (%)” value [4] was 90% and the “Population Pyknosed Nuclei (%)” value [4] was 18%. The “Population Tubulin-Different-Phenotype (%)” value [4] was 66%, the “Total Cell Count” value [4] was 286 and the “Population Apoptotic (%)” value [5] was 33%. The “Population Fragmented Nuclei (%)” value [5] was 9%, the “Population Healthy Nuclei (%)” value [5] was 81% and the “Population Hoechst High Intensity Objects (%)” value [5] was 6%. For the same molecule, the “Population Membrane Permeable-Phenotype (%)” value [5] was 1%, the “Population Mitochondria Different-Phenotype (%)” value [5] was 30% and the “Population Mitotic Cells (%)” value [5] was 66%. The “Population Normal (%)” value [5] was 93%, the “Population Pyknosed Nuclei (%)” value [5] was 9% and the “Population Tubulin-Different-Phenotype (%)” value [5] was 24%. The “Total Cell Count” value [5] was 557, the “Population Apoptotic (%)” value [6] was 54% and the “Population Fragmented Nuclei (%)” value [6] was 6%. The “Population Healthy Nuclei (%)” value [6] was 83%, the “Population Membrane Permeable-Phenotype (%)” value [6] was 0% and the “Population Mitochondria Different-Phenotype (%)” value [6] was 50%. The “Population Mitotic Cells (%)” value [6] was 45%, the “Population Pyknosed Nuclei (%)” value [6] was 10% and the “Population Tubulin-Different-Phenotype (%)” value [6] was 25%. For the same molecule, the “Total Cell Count” value [6] was 390, the “Population Apoptotic (%)” value [7] was 41% and the “Population Fragmented Nuclei (%)” value [7] was 8%. The “Population Healthy Nuclei (%)” value [7] was 77%, the “Population Hoechst High Intensity Objects (%)” value [7] was 9% and the “Population Membrane Permeable-Phenotype (%)” value [7] was 0%. The “Population Mitochondria Different-Phenotype (%)” value [7] was 65%, the “Population Mitotic Cells (%)” value [7] was 58% and the “Population Normal (%)” value [7] was 90%. For the same molecule, the “Population Pyknosed Nuclei (%)” value [7] was 13%, the “Population Tubulin-Different-Phenotype (%)” value [7] was 62% and the “Total Cell Count” value [7] was 490. The “Population Apoptotic (%)” value [8] was 63%, the “Population Fragmented Nuclei (%)” value [8] was 10% and the “Population Healthy Nuclei (%)” value [8] was 78%. The “Population Hoechst High Intensity Objects (%)” value [8] was 7%, the “Population Mitochondria Different-Phenotype (%)” value [8] was 79% and the “Population Mitotic Cells (%)” value [8] was 36%. The “Population Normal (%)” value [8] was 92%, the “Population Pyknosed Nuclei (%)” value [8] was 10% and the “Population Tubulin-Different-Phenotype (%)” value [8] was 58%. The “Total Cell Count” value [8] was 378, the “Population Apoptotic (%)” value [9] was 20% and the “Population Fragmented Nuclei (%)” value [9] was 13%. The “Population Healthy Nuclei (%)” value [9] was 78%, the “Population Hoechst High Intensity Objects (%)” value [9] was 3% and the “Population Membrane Permeable-Phenotype (%)” value [9] was 2%. The “Population Mitochondria Different-Phenotype (%)” value [9] was 17%, the “Population Mitotic Cells (%)” value [9] was 79% and the “Population Normal (%)” value [9] was 96%. The “Population Pyknosed Nuclei (%)” value [9] was 7%, the “Population Tubulin-Different-Phenotype (%)” value [9] was 17% and the “Total Cell Count” value [9] was 915. For the same molecule, the “Population Apoptotic (%)” value [10] was 37%, the “Population Healthy Nuclei (%)” value [10] was 79% and the “Population Hoechst High Intensity Objects (%)” value [10] was 5%. The “Population Membrane Permeable-Phenotype (%)” value [10] was 0%, the “Population Mitochondria Different-Phenotype (%)” value [10] was 42% and the “Population Mitotic Cells (%)” value [10] was 62%. The “Population Normal (%)” value [10] was 94%, the “Population Tubulin-Different-Phenotype (%)” value [10] was 21% and the “Total Cell Count” value [10] was 535. For the same molecule, the “Population Apoptotic (%)” value [11] was 50%, the “Population Fragmented Nuclei (%)” value [11] was 15% and the “Population Healthy Nuclei (%)” value [11] was 75%. For the same molecule, the “Population Hoechst High Intensity Objects (%)” value [11] was 10%, the “Population Membrane Permeable-Phenotype (%)” value [11] was 2% and the “Population Mitochondria Different-Phenotype (%)” value [11] was 41%. For the same molecule, the “Population Mitotic Cells (%)” value [11] was 50%, the “Population Normal (%)” value [11] was 89% and the “Population Pyknosed Nuclei (%)” value [11] was 8%. The “Population Tubulin-Different-Phenotype (%)” value [11] was 44%, the “Total Cell Count” value [11] was 672 and the “Population Apoptotic (%)” value [12] was 52%. For the same molecule, the “Population Fragmented Nuclei (%)” value [12] was 11%, the “Population Healthy Nuclei (%)” value [12] was 77% and the “Population Hoechst High Intensity Objects (%)” value [12] was 12%. The “Population Membrane Permeable-Phenotype (%)” value [12] was 0%, the “Population Mitochondria Different-Phenotype (%)” value [12] was 65% and the “Population Mitotic Cells (%)” value [12] was 47%. For the same molecule, the “Population Normal (%)” value [12] was 87%, the “Population Pyknosed Nuclei (%)” value [12] was 10% and the “Population Tubulin-Different-Phenotype (%)” value [12] was 56%. The “Total Cell Count” value [12] was 472.
